CC50, MBC and MIC data for 9 molecules are collected here from ChEMBL document CHEMBL2396592, “Discovery of Dap-3 polymyxin analogues for the treatment of multidrug-resistant Gram-negative nosocomial infections” (J Med Chem, 2013).

For orientation: MBC means the lowest tested concentration that kills the bacteria rather than only halting them. A high value points to less potent killing. For orientation: MIC means the smallest concentration in the dilution series that meets the test's criterion for growth inhibition.

Converted amounts (≈) assume the structure as drawn. Where a SMILES comes first, the peptide text is derived from it. Bridges are numbered along the chain shown (N, C = ends). [ ]: non-standard residue; d: D form. The star is where a group is joined. X11 = COc1cc(C(=O)*)cc(-c2ccccc2)c1; X12 = O=C(c1ccc(Cl)c(-c2ccccc2)c1)*; X16 = COc1cc(C(=O)*)cc(-c2ccccc2)n1; X15 = N#Cc1ccc(C(=O)*)cc1-c1ccccc1; X9 = COc1ccc(-c2cc(C(=O)*)ccn2)cc1; X10 = O=C(c1ccnc(-c2ccccc2Cl)c1)*; X13 = COc1ccc(-c2ccccc2)cc1C(=O)*; X8 = N#Cc1cc(C(=O)*)ccc1-c1ccccc1; X14 = O=C(c1ccc(Oc2ccccc2)nc1)*; Dab = NCC[C@H](N)C(=O)O; Dap = NC[C@H](N)C(=O)O

Data set [1] can be described thus: Cytotoxicity against human RPTEC after 24 hrs by LDH assay. In kind it is cell-based. Conditions: RPTEC cells, read-out: TC50. The method in brief:
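Primary human renal proximal tubule epithelial cells in REGM (EGF, hydrocortisone, epinephrine, insulin, T3, transferrin, gentamycin/amphotericin-B, FBS). After 72 h of growth at 37 °C, 5% CO2, cells were exposed for 24 h to aqueous compound at 100, 67, 44, 30, 20 and 13 μM. LDH release into the supernatant was measured by kit and TC50 (μM) derived, with PMB and PMBN as controls.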

The test system of data set [2] is Pseudomonas aeruginosa. In words: Bactericidal activity against polymyxin-resistant Pseudomonas aeruginosa clinical isolate 1646. In kind it is functional. The method in brief:
(§1)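 Test strain PA-1646 is a P. aeruginosa isolate with a mutated PmrAB two-component system. The system is constitutively active, so the modified lipid A moiety is constantly expressed on the cell surface, giving a polymyxin-resistant phenotype.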

Data set [3] has as its system Pseudomonas aeruginosa. In words: Antibacterial activity against polymyxin-resistant Pseudomonas aeruginosa clinical isolate 1646 assessed as growth inhibition by broth microdilution method. In kind it is functional. The method in brief:
as §1

A further data set relates to Escherichia coli. In words: Antibacterial activity against polymyxin-sensitive Escherichia coli isolate 1 assessed as growth inhibition by broth microdilution method. In kind it is functional. In general terms: In broth dilution the organism is exposed to a series of concentrations in liquid medium.
Data set [4] has as its system Acinetobacter baumannii. Put plainly: Antibacterial activity against polymyxin-resistant Acinetobacter baumannii clinical isolate 1649 assessed as growth inhibition by broth microdilution method. In kind it is functional.
Data set [5] concerns Pseudomonas aeruginosa. Put plainly: Antibacterial activity against polymyxin-sensitive Pseudomonas aeruginosa 1401 assessed as growth inhibition by broth microdilution method. In kind it is functional. In a few lines: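 CLSI broth microdilution MIC against P. aeruginosa 1401 (PA01) and 1402 (UC12120), the two strains used in the mouse thigh model.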
Data set [6] relates to Acinetobacter baumannii. Put plainly: Antibacterial activity against polymyxin-sensitive Acinetobacter baumannii clinical isolate 3167 assessed as growth inhibition by broth microdilution method. Format: functional.
The subject of data set [7] is Acinetobacter baumannii. In words: Bactericidal activity against polymyxin-resistant Acinetobacter baumannii clinical isolate 1649. In kind it is functional.
The next data set has as its system Klebsiella pneumoniae. In words: Antibacterial activity against polymyxin-sensitive ESBL-positive Klebsiella pneumoniae clinical isolate 3700 assessed as growth inhibition by broth microdilution method. Format: functional.

Take `CC(C)C[C@@H]1NC(=O)[C@@H](Cc2ccccc2)NC(=O)[C@H](CCN)NC(=O)[C@@H](NC(=O)[C@H](CN)NC(=O)[C@@H](NC(=O)[C@H](CCN)NC(=O)c2ccc(-c3ccccc3)c(C#N)c2)[C@@H](C)O)CCNC(=O)[C@H]([C@@H](C)O)NC(=O)[C@H](CCN)NC(=O)[C@H](CCN)NC1=O` (X8-[Dab]T[Dap][Dab][Dab][dF]L[Dab][Dab]T; lactam 4-C): in data set [1], the CC50 at 24 h amounted to 32 µM. In addition, the results for the MBC against Pseudomonas aeruginosa [2] and against Acinetobacter baumannii [7] were 4 µg/mL (≈ 3.19 µM) and 1 µg/mL (≈ 0.797 µM), respectively. The MIC in the data set with Pseudomonas aeruginosa [3] is 2 µg/mL; in the data set on Escherichia coli it was 0.5 µg/mL; in the data set with Acinetobacter baumannii [4], 1 µg/mL; in the data set with Pseudomonas aeruginosa [5] it was 1 µg/mL; with Acinetobacter baumannii [6], 0.25 µg/mL; with Klebsiella pneumoniae it was 0.5 µg/mL.

On to `COc1ccc(-c2cc(C(=O)N[C@@H](CCN)C(=O)N[C@H](C(=O)N[C@@H](CN)C(=O)N[C@H]3CCNC(=O)[C@H]([C@@H](C)O)NC(=O)[C@H](CCN)NC(=O)[C@H](CCN)NC(=O)[C@H](CC(C)C)NC(=O)[C@@H](Cc4ccccc4)NC(=O)[C@H](CCN)NC3=O)[C@@H](C)O)ccn2)cc1` (X9-[Dab]T[Dap][Dab][Dab][dF]L[Dab][Dab]T; lactam 4-C), for which, in data set [1], the CC50 at 24 h was 78 µM. Further, the minimum bactericidal concentration (MBC) came to 8 µg/mL (≈ 6.35 µM) against Pseudomonas aeruginosa [2] and 2 µg/mL (≈ 1.59 µM) against Acinetobacter baumannii [7]. Besides, the MIC is 2 µg/mL in the data set with Pseudomonas aeruginosa [3]; 0.25 µg/mL in the data set with Escherichia coli; 2 µg/mL in the data set with Acinetobacter baumannii [4]; 0.5 µg/mL in the data set with Pseudomonas aeruginosa [5]; 0.25 µg/mL in the data set with Acinetobacter baumannii [6]; 0.25 µg/mL in the data set on Klebsiella pneumoniae.

Consider `CC(C)C[C@@H]1NC(=O)[C@@H](Cc2ccccc2)NC(=O)[C@H](CCN)NC(=O)[C@@H](NC(=O)[C@H](CN)NC(=O)[C@@H](NC(=O)[C@H](CCN)NC(=O)c2ccnc(-c3ccccc3Cl)c2)[C@@H](C)O)CCNC(=O)[C@H]([C@@H](C)O)NC(=O)[C@H](CCN)NC(=O)[C@H](CCN)NC1=O` (X10-[Dab]T[Dap][Dab][Dab][dF]L[Dab][Dab]T; lactam 4-C), for which the CC50 at 24 h in [1] was 86 µM. Moreover, the MBC stood at 16 µg/mL (≈ 12.6 µM) in the data set on Pseudomonas aeruginosa [2] and 1 µg/mL (≈ 0.791 µM) in the data set on Acinetobacter baumannii [7]. The MIC came out at 4 µg/mL in the data set on Pseudomonas aeruginosa [3]; 0.125 µg/mL in the data set on Escherichia coli; 1 µg/mL with Acinetobacter baumannii [4]; 0.5 µg/mL in the data set with Pseudomonas aeruginosa [5]; 0.25 µg/mL in the data set on Acinetobacter baumannii [6]; 0.25 µg/mL in the data set on Klebsiella pneumoniae.

With `COc1cc(C(=O)N[C@@H](CCN)C(=O)N[C@H](C(=O)N[C@@H](CN)C(=O)N[C@H]2CCNC(=O)[C@H]([C@@H](C)O)NC(=O)[C@H](CCN)NC(=O)[C@H](CCN)NC(=O)[C@H](CC(C)C)NC(=O)[C@@H](Cc3ccccc3)NC(=O)[C@H](CCN)NC2=O)[C@@H](C)O)cc(-c2ccccc2)c1` (X11-[Dab]T[Dap][Dab][Dab][dF]L[Dab][Dab]T; lactam 4-C), the CC50 at 24 h in data set [1] is 26 µM. Further, the minimum bactericidal concentration (MBC) against Pseudomonas aeruginosa [2] is 4 µg/mL (≈ 3.18 µM); with Acinetobacter baumannii [7], 8 µg/mL (≈ 6.35 µM). Further, the MIC in the data set on Pseudomonas aeruginosa [3] was 2 µg/mL; in the data set on Escherichia coli, 0.25 µg/mL; with Acinetobacter baumannii [4], 4 µg/mL; with Pseudomonas aeruginosa [5], 0.5 µg/mL; in the data set with Acinetobacter baumannii [6], 0.25 µg/mL; in the data set with Klebsiella pneumoniae, 0.25 µg/mL.

With `CC(C)C[C@@H]1NC(=O)[C@@H](Cc2ccccc2)NC(=O)[C@H](CCN)NC(=O)[C@@H](NC(=O)[C@H](CN)NC(=O)[C@@H](NC(=O)[C@H](CCN)NC(=O)c2ccc(Cl)c(-c3ccccc3)c2)[C@@H](C)O)CCNC(=O)[C@H]([C@@H](C)O)NC(=O)[C@H](CCN)NC(=O)[C@H](CCN)NC1=O` (X12-[Dab]T[Dap][Dab][Dab][dF]L[Dab][Dab]T; lactam 4-C), in data set [1], the CC50 at 24 h was determined as 14 µM. The minimum bactericidal concentration (MBC) against Pseudomonas aeruginosa [2] and against Acinetobacter baumannii [7] was 1 µg/mL (≈ 0.791 µM) in each case. Also, the MIC with Pseudomonas aeruginosa [3] was found to be 0.5 µg/mL; in the data set on Escherichia coli, 0.25 µg/mL; in the data set on Acinetobacter baumannii [4], 1 µg/mL; in the data set on Pseudomonas aeruginosa [5], 1 µg/mL; in the data set with Acinetobacter baumannii [6], 0.5 µg/mL; with Klebsiella pneumoniae it was 0.25 µg/mL.

In the case of `COc1ccc(-c2ccccc2)cc1C(=O)N[C@@H](CCN)C(=O)N[C@H](C(=O)N[C@@H](CN)C(=O)N[C@H]1CCNC(=O)[C@H]([C@@H](C)O)NC(=O)[C@H](CCN)NC(=O)[C@H](CCN)NC(=O)[C@H](CC(C)C)NC(=O)[C@@H](Cc2ccccc2)NC(=O)[C@H](CCN)NC1=O)[C@@H](C)O` (X13-[Dab]T[Dap][Dab][Dab][dF]L[Dab][Dab]T; lactam 4-C), the CC50 at 24 h in data set [1] was 19 µM. The MBC in the data set on Pseudomonas aeruginosa [2] amounted to 2 µg/mL (≈ 1.59 µM); in the data set on Acinetobacter baumannii [7], 4 µg/mL (≈ 3.18 µM). The MIC stood at 2 µg/mL with Pseudomonas aeruginosa [3]; 0.5 µg/mL in the data set with Escherichia coli; 4 µg/mL in the data set with Acinetobacter baumannii [4]; 0.5 µg/mL with Pseudomonas aeruginosa [5]; 0.25 µg/mL with Acinetobacter baumannii [6]; 0.25 µg/mL with Klebsiella pneumoniae.

As for `CC(C)C[C@@H]1NC(=O)[C@@H](Cc2ccccc2)NC(=O)[C@H](CCN)NC(=O)[C@@H](NC(=O)[C@H](CN)NC(=O)[C@@H](NC(=O)[C@H](CCN)NC(=O)c2ccc(Oc3ccccc3)nc2)[C@@H](C)O)CCNC(=O)[C@H]([C@@H](C)O)NC(=O)[C@H](CCN)NC(=O)[C@H](CCN)NC1=O` (X14-[Dab]T[Dap][Dab][Dab][dF]L[Dab][Dab]T; lactam 4-C), the CC50 at 24 h in data set [1] was 61 µM. For the same molecule, the MBC was 16 µg/mL (≈ 12.8 µM) against Pseudomonas aeruginosa [2] and 4 µg/mL (≈ 3.21 µM) against Acinetobacter baumannii [7]. Besides, the MIC worked out at 4 µg/mL in the data set on Pseudomonas aeruginosa [3]; 0.25 µg/mL with Escherichia coli; 2 µg/mL in the data set on Acinetobacter baumannii [4]; 1 µg/mL with Pseudomonas aeruginosa [5]; 0.25 µg/mL in the data set on Acinetobacter baumannii [6]; 0.25 µg/mL in the data set on Klebsiella pneumoniae.

As to `CC(C)C[C@@H]1NC(=O)[C@@H](Cc2ccccc2)NC(=O)[C@H](CCN)NC(=O)[C@@H](NC(=O)[C@H](CN)NC(=O)[C@@H](NC(=O)[C@H](CCN)NC(=O)c2ccc(C#N)c(-c3ccccc3)c2)[C@@H](C)O)CCNC(=O)[C@H]([C@@H](C)O)NC(=O)[C@H](CCN)NC(=O)[C@H](CCN)NC1=O` (X15-[Dab]T[Dap][Dab][Dab][dF]L[Dab][Dab]T; lactam 4-C), the CC50 at 24 h in data set [1] amounted to 39 µM. Also, the minimal bactericidal concentration (MBC) worked out at 4 µg/mL (≈ 3.19 µM) with Pseudomonas aeruginosa [2] and 0.5 µg/mL (≈ 0.399 µM) in the data set with Acinetobacter baumannii [7]. Moreover, the minimum inhibitory concentration (MIC) with Pseudomonas aeruginosa [3] worked out at 2 µg/mL; with Escherichia coli it was 0.125 µg/mL; with Acinetobacter baumannii [4], 0.5 µg/mL; with Pseudomonas aeruginosa [5] it was 0.25 µg/mL; in the data set with Acinetobacter baumannii [6], 0.25 µg/mL; in the data set on Klebsiella pneumoniae, 0.25 µg/mL.

Consider `COc1cc(C(=O)N[C@@H](CCN)C(=O)N[C@H](C(=O)N[C@@H](CN)C(=O)N[C@H]2CCNC(=O)[C@H]([C@@H](C)O)NC(=O)[C@H](CCN)NC(=O)[C@H](CCN)NC(=O)[C@H](CC(C)C)NC(=O)[C@@H](Cc3ccccc3)NC(=O)[C@H](CCN)NC2=O)[C@@H](C)O)cc(-c2ccccc2)n1` (X16-[Dab]T[Dap][Dab][Dab][dF]L[Dab][Dab]T; lactam 4-C), for which the CC50 at 24 h in data set [1] amounted to 24 µM. For the same molecule, the minimum bactericidal concentration (MBC) with Pseudomonas aeruginosa [2] is 1 µg/mL (≈ 0.793 µM); in the data set with Acinetobacter baumannii [7], 4 µg/mL (≈ 3.17 µM). Also, the minimum inhibitory concentration (MIC) with Pseudomonas aeruginosa [3] was 1 µg/mL; in the data set with Escherichia coli, 0.25 µg/mL; with Acinetobacter baumannii [4], 4 µg/mL; in the data set with Pseudomonas aeruginosa [5], 0.5 µg/mL; in the data set on Acinetobacter baumannii [6], 0.5 µg/mL; in the data set with Klebsiella pneumoniae it was 0.25 µg/mL.
